This is a sample that favours compounds with a hit; in the whole collection about 3.5% have one here.
RGS4 act – RGS4 potentiators or activators, primary screen, cell-based, HEK293 M3R inducible RGS4, calcium flux; carbachol calcium flux Fluo4; active compounds read low; B-score at 10 µM; 310,000 tested, 0.92% active;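 active means B-score of the integrated calcium signal more than 4 SD below the library mean, with starting fluorescence not abnormally high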;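 further: negative B-score means reduced calcium response which marks RGS4 activation or potentiation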
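Assay system: HEK293 FlpIn-TREx cells, stable M3R, doxycycline-inducible RGS4 / Probe or stimulus: carbachol, ECmax concentration / Times: overnight RGS4 induction, 30 min dye load 37 °C, 20 min compound RT / Signal: kinetic calcium fluorescence imaging with Fluo4-AM dye, 2 µM / Measure: Agonist-evoked peak-minus-minimum fluorescence over baseline, integrated ratio, B score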
MrgX1 antagonist – antagonists of human MrgX1 receptor, primary screen, HEK293 cells, Fluo-4 calcium flux | Mas-related G-protein coupled receptor member X1 (Homo sapiens), Q96LB2 | BAM8-22 antagonism; active compounds read low | B-score at 10 µM | 310,000 tested, 1.3% active | AID 588676, 2011;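 active means calcium-response B-score plate-corrected more than 3 library SD below zero, starting fluorescence within 5 deviations, no agonist response on first addition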;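 further: peak minus trough fluorescence over baseline after final BAM8-22 challenge near maximal dose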
Target sequence (Q96LB2 whole entry, looked up): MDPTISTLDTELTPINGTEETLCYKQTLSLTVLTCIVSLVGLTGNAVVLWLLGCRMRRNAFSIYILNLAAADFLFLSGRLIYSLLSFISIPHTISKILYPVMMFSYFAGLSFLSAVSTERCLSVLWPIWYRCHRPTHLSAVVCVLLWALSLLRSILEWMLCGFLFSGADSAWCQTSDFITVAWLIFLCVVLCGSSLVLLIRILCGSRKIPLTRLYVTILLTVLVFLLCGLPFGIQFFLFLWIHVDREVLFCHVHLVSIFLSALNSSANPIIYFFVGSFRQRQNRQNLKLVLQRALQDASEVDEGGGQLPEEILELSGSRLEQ
MrgX1 PAM – positive allosteric modulators of MrgX1, primary screen, HEK293 cells, Fluo-4 calcium flux | Mas-related G-protein coupled receptor member X1 (Homo sapiens), Q96LB2 | FDSS; active compounds read high | B-score at 10 µM | 310,000 tested, 0.63% active | AID 588675, 2011;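 active means plate-corrected calcium response at least 3 library SD above typical, normal starting fluorescence, not activating the receptor alone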;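 further: compound read alongside a low EC10 to EC30 dose of BAM8-22 agonist; peak minus trough fluorescence over baseline measured at the second addition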
MrgX1 agonist – agonists of human MrgX1 receptor, primary screen, HEK293 cells, Fluo-4 calcium flux | Fluo-4 calcium fluorescence, agonist mode; active compounds read high | B-score at 10 µM | 310,000 tested, 0.44% active | Mas-related G-protein coupled receptor member X1 (Homo sapiens), Q96LB2;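 active means calcium response B-score plate-corrected fluorescence ratio at least 3 library SD, with starting fluorescence B-score inside 5 SD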
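System: HEK293 cells stably expressing human MrgX1 receptor; Dosing: test compound in the initial addition of three; Schedule: overnight plating, then 30 min 37 °C plus 30 min room-temperature dye loading; Detection: kinetic calcium dye fluorescence, Fluo-4 NW; Controls: per-plate positive and negative controls for Z′ factor.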
RGS4 block – RGS4 inhibitors, primary screen, cell-based, HEK293 M3R inducible RGS4, calcium flux; B-score at 10 µM; Fluo-4 calcium flux; active compounds read high; triggered by carbachol at its EC20; AID 463165, 2010; 310,000 tested, 0.45% active;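 active means B-score, a plate-corrected calcium signal, over three deviations above library mean, with baseline fluorescence within five deviations of library mean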;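 further: RGS4 expression induced by doxycycline in cells with stable M3 receptor; B-score is computed from the integrated fluorescence ratio over baseline after carbachol; higher B-score means a larger calcium signal and so more RGS4 inhibition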
Target sequence (P49798 whole entry, looked up): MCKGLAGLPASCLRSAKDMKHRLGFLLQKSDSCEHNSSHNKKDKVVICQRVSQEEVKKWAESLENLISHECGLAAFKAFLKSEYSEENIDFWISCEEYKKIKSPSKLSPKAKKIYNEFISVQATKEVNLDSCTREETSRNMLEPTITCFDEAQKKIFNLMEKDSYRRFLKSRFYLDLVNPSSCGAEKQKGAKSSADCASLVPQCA
MrgX1 antag conf – MrgX1 receptor antagonists, duplicate retest, confirmation, HEK293 cells, Fluo-4 calcium flux | shares compounds with MrgX1 antagonist | BAM8-22 calcium flux; active compounds read low | remaining BAM8-22 calcium response % of control (active compounds read low), % at 10 µM | 2,300 tested, 19% active;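 active means remaining agonist calcium response no higher than 100% minus 3 SD of agonist-only control wells, with starting fluorescence near control levels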;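 further: agonist BAM8-22 given at a near maximal EC90 to ECmax level; peak minus minimum fluorescence divided by baseline after agonist addition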
HEK293 Ca flux – nonspecific calcium signal in parental HEK293, confirmation, counter-screen for MrgX1 antagonist project, parental HEK293 cells, Fluo-4 calcium flux | shares compounds with MrgX1 antagonist | Fluo-4 calcium fluorescence, FDSS | fluorescence ratio F(max-min)/F0 at 10 µM | 4,000 tested, 2% active;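 active means duplicate-averaged calcium fluorescence ratio at least three times the standard deviation of buffer wells, a nonspecific response in parental cells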
HEK293 Ca counter – calcium response in parental HEK293 cells, primary screen, counter-screen for MrgX1 allosteric activator project, cell-based, Fluo-4 calcium flux, duplicate; Fluo-4 fluorescence ratio; active compounds read high; fluorescence ratio F(max-min)/F0 at 10 µM; 4,000 tested, 0.4% active; shares compounds with MrgX1 antagonist; AID 624114, 2012;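 active means calcium fluorescence ratio, averaged over duplicates, at least 3 SD of the buffer-well ratio, meaning a nonspecific response in receptor-free cells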;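 further: untransfected parental HEK293 lacking MrgX1 used as counterscreen for MrgX1 allosteric activators; fluorescence change taken during the second addition on a kinetic imager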
HEK293 Ca cntr2 – calcium response in parental HEK293 cells, primary screen, counter-screen for MrgX1 agonist project, cell-based, Fluo-4 calcium flux, duplicate, agonist mode. Fluo-4 calcium fluorescence (FDSS); active compounds read high. 4,000 tested, 8.7% active. fluorescence ratio F(max-min)/F0 at 10 µM. shares compounds with MrgX1 antagonist;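 active means calcium fluorescence ratio at least three times the spread of buffer wells, meaning a non-specific response in parental cells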
* marks the source's active call; other numbers are inactive results; i = inactive; x = no result given.

SMILES	RGS4 act	MrgX1 antagonist	MrgX1 PAM	MrgX1 agonist	RGS4 block	MrgX1 antag conf	HEK293 Ca flux	HEK293 Ca counter	HEK293 Ca cntr2
CCOC(=O)NC(NC(=O)OCC)C(=O)c1ccc(F)cc1	i	-5.1*	i	i	i	i	i	i	i
CCC1Sc2ccccc2N(CC(=O)NC2CC2)C1=O (centres undefined)	i	-7*	i	i	i	i	i	i	i
CCC(C)NC(=O)CN1c2cccc3cccc(c23)S1(=O)=O (centres undefined)	i	i	i	i	i	x	x	x	x
COc1ccc(N2CCN(Cc3cc(=O)c(OCC(=O)Nc4ccccc4)co3)CC2)cc1	i	i	i	i	i	x	x	x	x
CCOC(=O)C1=C(c2ccccc2)NC(=O)NC1c1cc(Cl)c(O)c(OC)c1 (centres undefined)	i	i	i	i	i	x	x	x	x
COc1ccc(-n2c(SCC(=O)Nc3cc(C)on3)nc3c(c2=O)SCC3)cc1	i	-4.6*	i	i	i	i	i	i	i
Cc1cccc(N2CCN(C(=O)c3ccc(N4CCCC4=O)cc3)CC2C)c1 (centres undefined)	i	-4.9*	i	i	i	i	i	i	i
Cc1ccc(-c2ccc(SCC(=O)Nc3cc(C)on3)nn2)cc1	i	i	i	i	i	x	x	x	x
Cc1cc(C)c(NC(=O)Cc2ccc(-n3cccc3)cc2)c(C)c1	i	-5.5*	i	i	i	i	i	i	i
CCNc1nc(Oc2c(Cl)cccc2Cl)cc(C(F)(F)F)n1	i	i	i	i	i	x	x	x	x
CC(=O)c1cccc(NC(=O)CCNC(=O)c2cccc(C)c2)c1	i	i	i	i	i	x	x	x	x
COCCn1nnnc1C(c1cccs1)N1CCN(c2cc(C)ccc2C)CC1 (centres undefined)	i	-10*	i	i	i	i	i	i	i
CCCC1=C(C(=O)OCC)C(c2ccncc2)n2ncnc2N1 (centres undefined)	i	-6.1*	i	i	i	i	i	i	i
CON(C)c1nc(C2CCCCC2)c2cc(C)ccc2n1	i	i	i	i	i	x	x	x	x
CC1CN(c2ccccc2)c2nc3c(c(=O)[nH]c(=O)n3C)n2C1 (centres undefined)	i	-6.7*	i	i	i	i	i	i	i
O=C(CNC(=S)NC(=O)c1ccc(F)cc1)c1ccccc1	i	-4.7*	i	i	i	i	i	i	i
Cc1cc(C(=O)NCCCN2CCCC2=O)cs1	i	i	i	i	i	x	x	x	x
CCc1[nH]nc(C(=O)N2CCCC(C(=O)c3cccc(C(F)(F)F)c3)C2)c1C (centres undefined)	i	i	i	i	i	x	x	x	x
CC(=O)NCCc1ccc(S(=O)(=O)NC2OC(=O)c3ccccc32)cc1 (centres undefined)	i	-4.8*	i	i	i	i	i	i	i
COc1cccc(-c2nc(CS(=O)(=O)CC(=O)N3CCc4ccccc43)c(C)o2)c1	i	-4.9*	i	i	i	i	i	i	i
CC1=NNC(=O)/C1=C\c1cn(-c2ccccc2)nc1-c1ccc(F)cc1	i	x	x	x	i	x	x	x	x
COc1ccc2[nH]c(=O)c(CN(c3ccc(C)c(C)c3)S(C)(=O)=O)cc2c1	i	-4.5*	i	i	i	i	i	i	i
CC1CCCC(NC(=O)c2ccc(COc3ccccc3)o2)C1C (centres undefined)	i	i	i	i	i	x	x	x	x
CCCCCN1C(=O)Cn2c(nc3ccccc3c2=O)C1C (centres undefined)	i	i	i	i	i	x	x	x	x
Cc1nc2sc3c(c2c(=O)o1)CC(C)(C)OC3	i	-6.1*	i	i	i	i	i	i	i
SMILES	RGS4 act	MrgX1 antagonist	MrgX1 PAM	MrgX1 agonist	RGS4 block	MrgX1 antag conf	HEK293 Ca flux	HEK293 Ca counter	HEK293 Ca cntr2
Cc1ccc(NS(=O)(=O)c2ccc(-c3csc(C)n3)s2)c(C)c1	i	i	i	i	i	x	x	x	x
CCOc1cc(/C=N/NC(=O)C(C)Sc2ccccc2)ccc1O (centres undefined)	i	i	i	i	i	x	x	x	x
CCn1c(C(C)NS(=O)(=O)c2ccc(Cl)cc2)n[nH]c1=S (centres undefined)	i	-6.5*	i	i	i	i	i	i	i
CCC(C)(C)n1nnnc1C(c1ccc2ncccc2c1)N1CCCC(C)C1 (centres undefined)	i	-6.3*	i	i	i	i	i	i	i
COc1ccc(C(=O)Oc2ccc3c(C)cc(=O)oc3c2C(C)=O)cc1	i	-4.6*	i	i	i	i	i	i	i
O=C(CC1(CC2=NS(=O)(=O)c3ccccc3N2)CCCC1)NCCc1ccccc1	i	i	i	i	i	x	x	x	x
Cc1ccc(-n2c(-c3ccncc3)nnc2-c2cccs2)cc1	i	-5.7*	i	i	i	i	i	i	i
COc1ccc(C(=O)C[n+]2cn(C(F)F)c3ccccc32)c(F)c1	i	i	i	i	i	x	x	x	x
CCn1c(=NC(=O)CN2C(=O)CCC2=O)sc2c(OC)ccc(OC)c21	i	-8.2*	i	i	i	i	i	i	i

Screening data from PubChem.
